The values that follow come from ChEMBL document CHEMBL1131436, “Repaglinide and related hypoglycemic benzoic acid derivatives” (1998).

Assay [1] relates to Rattus norvegicus. Nature of the assay: Maximum % decrease of blood glucose (deltaBG) was observed within 4 hour after administration orally at 10 mg/kg dose to fasted adult female rats versus a control group. Type of assay: functional. The conditions noted are these: route oral. Put shortly: (§1)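 Female Wistar rats (Chbb THOM, SPF, 200-220 g), fasted 24 h, dosed orally by gavage as suspension in 1.5% Tylose methylcellulose (10 mL/kg). Whole blood from retrobulbar plexus under light halothane, deproteinized with 0.33 M HClO4; glucose by hexokinase/G6PDH, hourly up to 4 h. % decrease vs control group (N = 7), Student's t-test, P ≤ 0.05.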

Assay [2] has as its system Rattus norvegicus. Nature of the assay: Maximum % decrease of blood glucose (deltaBG) was observed within 4 hour after administration orally at 5 mg/kg dose to fasted adult female rats versus a control group. The note with it: route oral. Type of assay: functional. Put shortly: as §1
The subject of assay [3] is Rattus norvegicus. Nature of the assay: Maximum % decrease of blood glucose (deltaBG) was observed within 4 hour after administration orally at 25 mg/kg dose to fasted adult female rats versus a control group; NS =' not significant'. Type of assay: functional, organism-based. Further details: dose 25 mg/kg. Put shortly:
as §1

For assay [4], the system named is Rattus norvegicus. As to the kind of experiment: Maximum % decrease of blood glucose (deltaBG) was observed within 4 hour after administration orally at 25 mg/kg dose to fasted adult female rats versus a control group. The conditions noted are these: route oral. Type of assay: functional. Put shortly: as §1
Assay [5] has as its system Rattus norvegicus. Nature of the assay: Maximum % decrease of blood glucose (deltaBG) was observed within 4 hour after administration orally at 1 mg/kg dose to fasted adult female rats versus a control group. It is filed as functional. The conditions noted are these: route oral. The procedure, abridged: as §1
Assay [6] concerns Rattus norvegicus. Nature of the assay: Maximum % decrease of blood glucose (deltaBG) was observed within 4 hour after administration orally at 0.5 mg/kg dose to fasted adult female rats versus a control group. Type of assay: functional. The note with it: route oral. Put shortly: as §1
Assay [7] has as its system Rattus norvegicus. Nature of the assay: Maximum % decrease of blood glucose (deltaBG) was observed within 4 hour after administration orally at 10 mg/kg dose to fasted adult female rats versus a control group; NS =' not significant'. Further details: dose 10 mg/kg. Type of assay: functional, organism-based. Put shortly:
as §1

The test system of assay [8] is Rattus norvegicus. Nature of the assay: Maximum % decrease of blood glucose (deltaBG) was observed within 4 hour after administration orally at 1 mg/kg dose to fasted adult female rats versus a control group; NS =' not significant'. Further details: dose 1 mg/kg. It is filed as functional, organism-based. Put shortly: as §1
Assay [9] deals with Rattus norvegicus. Nature of the assay: Maximum % decrease of blood glucose (deltaBG) was observed within 4 hour after administration orally at 0.1 mg/kg dose to fasted adult female rats versus a control group. Type of assay: functional. The note with it: route oral. The procedure, abridged:
as §1

In assay [10] the test system is Rattus norvegicus. Nature of the assay: Half-maximal effective dose was measured on rat blood glucose after administrating at 4 hr. It is filed as functional. Put shortly:
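Adult fasted female Wistar rats (Chbb THOM, SPF, 200-220 g), food withdrawn 24 h; oral gavage of suspension in 1.5% Tylose (methylcellulose), 10 mL/kg. Retrobulbar blood under light halothane; glucose by hexokinase/G6PDH after HClO4 deproteinization, hourly to 4 h. ED50 from fit of glucose vs dose, y = b + [a × k/(k + x^nH)], Hill coefficient nH.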

Setting [11] is: Rattus norvegicus, Blood, 4 h, read-out: ED50.

Take `CC(NC(=O)Cc1ccc(C(=O)O)cc1)c1cc(Cl)ccc1N1CCCCC1` (stereo not given): the “Delta BG” value in the assay with Rattus norvegicus [1] is -36%; in the assay on Rattus norvegicus [2], -18%.

On to `CC(NC(=O)Cc1ccc(C(=O)O)cc1)c1ccccc1N1CCCCCCCC1` (stereo not given), for which the “Delta BG” value in the assay on Rattus norvegicus [3] was “Not significant”.

As to `O=C(O)c1ccc(CCNC(=O)c2cc(Cl)ccc2N2CCCC2)cc1`, the “Delta BG” value with Rattus norvegicus [4] is on record as -18%.

On to `CCOc1cc(CCNC(=O)c2cc(Cl)ccc2OC)ccc1C(=O)O`, for which the “Delta BG” value in the assay with Rattus norvegicus [5] is given as -8%; in the assay with Rattus norvegicus [1], -35%.

For `CCC(NC(=O)Cc1ccc(C(=O)O)cc1)c1ccccc1N1CCCCC1` (stereo not given), the “Delta BG” value in the assay on Rattus norvegicus [6] is -28%.

As to `CC(NC(=O)Cc1ccc(S(N)(=O)=O)cc1)c1ccccc1N1CCCCC1` (stereo not given), the “Delta BG” value in the assay on Rattus norvegicus [7] is “Not significant”.

For the compound `CCCC(NC(=O)Cc1ccc(C(=O)O)c(O)c1)c1ccccc1N1CCCCC1` (stereo not given), the “Delta BG” value in the assay with Rattus norvegicus [8] is “Not significant”; in the assay with Rattus norvegicus [1], -47%.

Consider `CCOc1cc(CC(=O)NC(CC2CCC2)c2ccccc2N2CCCCC2)ccc1C(=O)O` (stereo not given), for which, in the assay with Rattus norvegicus [9], the “Delta BG” value is listed as -27%.

For `CC(C)CC(NC(=O)Cc1ccc(C(=O)O)cc1)c1ccccc1N1CCCCC1` (stereo not given), in the assay with Rattus norvegicus [9], the “Delta BG” value is reported as -30%.

`O=C(O)c1ccc(CCNC(=O)c2cc(Cl)ccc2N2CCCCC2)cc1`: the “Delta BG” value with Rattus norvegicus [8] was “Not significant”; in the assay on Rattus norvegicus [2], -37%.

Take `CCOc1cc(CC(=O)NC(c2ccccc2)c2ccccc2N2CCCCC2)ccc1C(=O)O` (stereo not given): the “Delta BG” value in the assay with Rattus norvegicus [9] was -22%; in the assay with Rattus norvegicus [6], -40%.

On to `CCC[C@H](NC(=O)Cc1ccc(C(=O)O)cc1)c1ccccc1N1CCCCC1`, for which the “Delta BG” value in the assay with Rattus norvegicus [9] is -29%.

Consider `CCCCC(NC(=O)Cc1ccc(C(=O)O)cc1)c1ccccc1N1CCCCC1` (stereo not given), for which the “Delta BG” value in the assay with Rattus norvegicus [6] is -32%.

On to `CCCCCC(NC(=O)Cc1ccc(C(=O)O)c(OCC)c1)c1ccccc1N1CCCCC1` (stereo not given), for which the “Delta BG” value in the assay with Rattus norvegicus [9] is listed as -13%; in the assay with Rattus norvegicus [6], -42%.

With `CC1CC(C)CN(c2ccc(Cl)cc2C(=O)NCCc2ccc(C(=O)O)cc2)C1` (stereo in doubt; 5h), in the assay with Rattus norvegicus [10] (setting [11]), the median effective dose (ED50) was 0.33 mg/kg. Moreover, the “Delta BG” value in the assay on Rattus norvegicus [6] is recorded as -29%; in the assay on Rattus norvegicus [5] (1 mg/kg), -44%.

Take `CC(C)(NC(=O)Cc1ccc(C(=O)O)cc1)c1cc(Cl)ccc1N1CCCCC1`: the “Delta BG” value in the assay on Rattus norvegicus [7] was “Not significant”.

Turning to `CC(C)C(NC(=O)Cc1ccc(C(=O)O)cc1)c1ccccc1N1CCCCC1` (stereo not given), the “Delta BG” value in the assay with Rattus norvegicus [6] is given as -18%.

As to `CC1CCN(c2ccccc2C(C)NC(=O)Cc2ccc(C(=O)O)cc2)CC1` (stereo not given), the “Delta BG” value in the assay on Rattus norvegicus [5] is recorded as -27%; with Rattus norvegicus [1], -46%.

As to `CCCC(NC(=O)Cc1ccc(C(=O)O)cc1)c1ccccc1C1=CCCCC1` (stereo not given), the entries for the “Delta BG” value in the assay on Rattus norvegicus [8] and in the assay with Rattus norvegicus [1] were “Not significant” and -48%, respectively.

In the case of `CC(NC(=O)Cc1ccc(C(=O)O)cc1)c1ccccc1N1CCCCC1C` (stereo not given), the “Delta BG” value is -13% with Rattus norvegicus [5] and -43% with Rattus norvegicus [1].

With `C=C(C)C[C@H](NC(=O)Cc1ccc(C(=O)O)c(OCC)c1)c1ccccc1N1CCCCC1`, the “Delta BG” value with Rattus norvegicus [9] is listed as -43%.

Take `CCOc1cc(CC(=O)NC(CC2CCCC2)c2ccccc2N2CCCCC2)ccc1C(=O)O` (stereo not given): in the assay on Rattus norvegicus [9], the “Delta BG” value is -17%.

For the compound `CC(NC(=O)Cc1ccc(C(=O)O)cc1)c1cccc(N2CCCCC2)c1` (stereo not given), the “Delta BG” value in the assay with Rattus norvegicus [4] is reported as -15%.

On to `CCOc1cc(CC(=O)NC(CC2CC2)c2ccccc2N2CCCCC2)ccc1C(=O)O` (stereo not given), for which the “Delta BG” value in the assay on Rattus norvegicus [9] is given as -37%.

`CC(NC(=O)Cc1ccc(C(=O)O)cc1)c1cc(Cl)ccc1N1CCCCCCC1` (stereo not given): the “Delta BG” value in the assay on Rattus norvegicus [3] was “Not significant”.

Regarding `CN(C)c1ccc(Cl)cc1C(=O)NCCc1ccc(C(=O)O)cc1`, the “Delta BG” value in the assay on Rattus norvegicus [4] was -28%.

On to `CCCC(CCCc1ccc(C(=O)O)cc1)c1ccccc1N1CCCCC1` (stereo not given), for which the “Delta BG” value in the assay with Rattus norvegicus [3] is “Not significant”.

In the case of `CCCC(NC(=O)Cc1ccc(C(=O)O)cc1)c1ccccc1C1CCCCC1` (stereo not given), the figures for the “Delta BG” value in the assay with Rattus norvegicus [5] and in the assay on Rattus norvegicus [1] were -9% and -31%, respectively.

Take `O=C(Cc1ccc(C(=O)O)cc1)N[C@H](c1ccccc1)c1ccccc1N1CCCCC1`: the “Delta BG” value in the assay with Rattus norvegicus [8] is “Not significant”.

As to `CC(NS(=O)(=O)Cc1ccc(C(=O)O)cc1)c1ccccc1N1CCCCC1` (stereo not given), in the assay with Rattus norvegicus [3], the “Delta BG” value was “Not significant”.

Take `CC(NC(=O)Cc1ccc(C(=O)O)cc1)c1cc(Cl)ccc1N1CCCCCCCC1` (stereo not given): the “Delta BG” value with Rattus norvegicus [3] was “Not significant”.

Take `CC1CCN(c2ccc(Cl)cc2C(=O)NCCc2ccc(C(=O)O)cc2)CC1`: in the assay with Rattus norvegicus [8], the “Delta BG” value is “Not significant”.

Consider `CC(C(=O)NCc1ccc(C(=O)O)cc1)c1ccccc1N1CCCCC1` (stereo not given), for which the “Delta BG” value in the assay on Rattus norvegicus [2] is -32%.

Consider `CC(NC(=O)Cc1ccc(C(=O)O)cc1)c1ccccc1N1CCCCC1` (stereo not given), for which the median effective dose (ED50) in the assay with Rattus norvegicus [10] and with Rattus norvegicus [10] (setting [11]) was 0.3 mg/kg in each case. For the same compound, the “Delta BG” value is listed as -13% in the assay on Rattus norvegicus [9], -31% with Rattus norvegicus [6], -41% with Rattus norvegicus [5] and -49% with Rattus norvegicus [2].

Regarding `C=C(C)CC(NC(=O)Cc1ccc(C(=O)O)c(OCC)c1)c1ccccc1N1CCCCC1` (stereo not given), the “Delta BG” value with Rattus norvegicus [9] is given as -31%.

Turning to `CCCC(NCCc1ccc(C(=O)O)cc1)c1ccccc1N1CCCCC1` (stereo not given), in the assay on Rattus norvegicus [7], the “Delta BG” value was “Not significant”.

For the compound `CC(NC(=O)Cc1ccc(C(=O)O)cc1)c1ccccc1N1CCCCCC1` (stereo not given), the “Delta BG” value with Rattus norvegicus [2] is -29%.

With `CCOc1cc(CC(=O)NC(C)c2ccccc2N2CCCCC2)ccc1C(=O)O` (stereo not given), the “Delta BG” value in the assay with Rattus norvegicus [9] is listed as -27%.

Take `CCOc1cc(CC(=O)N[C@H](CC(C)C)c2ccccc2N2CCCCC2)ccc1C(=O)O`: the “Delta BG” value in the assay with Rattus norvegicus [8] was “Not significant”.

As to `CC(NC(=O)Cc1ccc(C(=O)O)cc1)c1ccc(N2CCCCC2)cc1` (stereo not given), the “Delta BG” value with Rattus norvegicus [3] was “Not significant”.

For the compound `CCOc1cc(CC(=O)NC(CC2CCCCCC2)c2ccccc2N2CCCCC2)ccc1C(=O)O` (stereo not given), the “Delta BG” value in the assay on Rattus norvegicus [6] is listed as -19%.

For `CC(NC(=O)Cc1cccc(C(=O)O)c1)c1ccccc1N1CCCCC1` (stereo not given), the “Delta BG” value in the assay on Rattus norvegicus [4] is given as -12%.

`CCN(CC)c1ccc(Cl)cc1C(=O)NCCc1ccc(C(=O)O)cc1`: the “Delta BG” value with Rattus norvegicus [4] was -35%.

In the case of `COc1ccc(Cl)cc1C(=O)NCCc1ccc(C(=O)O)cc1` [MEGLITINIDE], the 50% effective dose (ED50) in the assay on Rattus norvegicus [10] (setting [11]) was determined as 9.4 mg/kg. Also, the “Delta BG” value in the assay on Rattus norvegicus [5] is recorded as -9%; in the assay on Rattus norvegicus [1], -22%.

`O=C(O)c1ccc(CCNC(=O)c2cc(Cl)ccc2N2CCCCCCCCCC2)cc1`: in the assay on Rattus norvegicus [8], the “Delta BG” value is “Not significant”.

For `CCOc1cc(CC(=O)NC(CC2CCCCC2)c2ccccc2N2CCCCC2)ccc1C(=O)O` (stereo not given), the “Delta BG” value in the assay on Rattus norvegicus [9] is -23%.

Consider `CCCCC(NC(=O)Cc1ccc(C(=O)O)c(OCC)c1)c1ccccc1N1CCCCC1` (stereo not given), for which the “Delta BG” value with Rattus norvegicus [9] is on record as -24%; in the assay with Rattus norvegicus [6] it was -45%.

In the case of `CC(NC(=O)Cc1ccccc1C(=O)O)c1ccccc1N1CCCCC1` (stereo not given), in the assay on Rattus norvegicus [3], the “Delta BG” value was “Not significant”.

On to `CC(NC(=O)Cc1ccc(S(=O)(=O)NC(=O)NC2CCCCC2)cc1)c1ccccc1N1CCCCC1` (stereo not given), for which the “Delta BG” value in the assay with Rattus norvegicus [8] was “Not significant”; with Rattus norvegicus [2], -42%.
